Test results as given in ChEMBL document CHEMBL4406859, “Antitumor and antiviral activities of 4-substituted 1,2,3-triazolyl-2,3-dibenzyl-L-ascorbic acid derivatives” (Eur J Med Chem, 2019).

Experiments:
HFF = experiment: Cytotoxicity against human HFF cells assessed as reduction in cell viability incubated for 72 hrs by MTT assay; assay type: cell-based
How it was run: (§1)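 Cells (ATCC) grown in DMEM with 10 FBS, penicillin/streptomycin, 2 mM glutamine, 37 °C, 5 CO2. 5000 cells/well seeded; after 24 h, freshly prepared dilutions at five concentrations (0.01–100 μM) added for 72 h. MTT read-out; absorbance converted to percentage growth by NIH formulas. Two experiments in quadruplicate; IC50 by linear regression.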

MCF7 = experiment: Antiproliferative activity against human MCF7 cells assessed as reduction in cell viability incubated for 72 hrs by MTT assay; assay type: functional, cell-based; settings: MCF7, 72 h; how it was run: as §1
HepG2 = experiment: Antiproliferative activity against human HepG2 cells assessed as reduction in cell viability incubated for 72 hrs by MTT assay; assay type: functional, cell-based; settings: HepG2, 72 h; how it was run: as §1
HeLa = experiment: Antiproliferative activity against human HeLa cells assessed as reduction in cell viability incubated for 72 hrs by MTT assay; assay type: functional, cell-based; how it was run: as §1
A549 = experiment: Antiproliferative activity against human A549 cells assessed as reduction in cell viability incubated for 72 hrs by MTT assay; assay type: functional, cell-based; settings: A549, 72 h; how it was run: as §1
HCT-116 = experiment: Antiproliferative activity against human HCT116cells assessed as reduction in cell viability incubated for 72 hrs by MTT assay; assay type: functional, cell-based; settings: HCT-116, 72 h; how it was run: as §1
SW-620 = experiment: Antiproliferative activity against human SW620 cells assessed as reduction in cell viability incubated for 72 hrs by MTT assay; assay type: functional, cell-based; settings: SW-620, 72 h; how it was run: as §1
CFPAC-1 = experiment: Antiproliferative activity against human CFPAC-1 cells assessed as reduction in cell viability incubated for 72 hrs by MTT assay; assay type: functional, cell-based; settings: Homo sapiens, CFPAC-1, 72 h; read-out: IC50; how it was run: as §1
Human adenovirus 2 = experiment: Antiviral activity against Human adenovirus 2 infected in human HELF cells assessed as reduction in virus-induced cytopathogenicity incubated for 7 days by microscopic analysis; assay type: functional, organism-based; settings: Human mastadenovirus C, 168 h
[1] = Cytotoxicity against human HELF cells assessed as minimum cytotoxic concentration by observing alteration in cell morphology incubated for 3 days by microscopic analysis; assay type: cell-based; settings: HELF cells
How it was run: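 Read-out is the minimum cytotoxic concentration (MCC): the lowest compound concentration giving a microscopically detectable change in cell morphology. Measured on confluent human embryonic lung (HEL) fibroblast cultures exposed to a range of compound concentrations.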

Human alphaherpesvirus 1 [2] = experiment: Antiviral activity against Herpes simplex virus 1 KOS infected in human HELF cells assessed as reduction in virus-induced cytopathogenicity incubated for 7 days by microscopic analysis; assay type: functional, organism-based; settings: Human alphaherpesvirus 1, strain KOS, 168 h
Human coronavirus 229E = experiment: Antiviral activity against Human coronavirus 229E infected in human HELF cells assessed as reduction in virus-induced cytopathogenicity incubated for 7 days by microscopic analysis; assay type: functional, organism-based; settings: 168 h
Human alphaherpesvirus 1 [3] = experiment: Antiviral activity against Herpes simplex virus 1 TK-KOS-ACV infected in human HELF cells assessed as reduction in virus-induced cytopathogenicity incubated for 7 days by microscopic analysis; assay type: functional, organism-based; settings: Human alphaherpesvirus 1, TK-KOS-ACV, 168 h
Human alphaherpesvirus 2 = experiment: Antiviral activity against Herpes simplex virus 2 G infected in human HELF cells assessed as reduction in virus-induced cytopathogenicity incubated for 7 days by microscopic analysis; assay type: functional, organism-based; settings: Human alphaherpesvirus 2, G, 168 h

SMILES	IC50 (HFF)	IC50 (MCF7)	IC50 (HepG2)	IC50 (HeLa)	IC50 (A549)	IC50 (HCT-116)	IC50 (SW-620)	IC50 (CFPAC-1)	EC50 (Human adenovirus 2)	MCC at 72 h [1]	EC50 (Human alphaherpesvirus 1 [2])	EC50 (Human coronavirus 229E)	EC50 (Human alphaherpesvirus 1 [3])	EC50 (Human alphaherpesvirus 2)
O=C1O[C@H]([C@@H](O)Cn2cc(-c3cc(C(F)(F)F)cc(C(F)(F)F)c3)nn2)C(OCc2ccccc2)=C1OCc1ccccc1	80.7 µM	45.9 µM	33.8 µM	35.5 µM	28.9 µM	57.2 µM	49.2 µM	66.5 µM	–	–	–	–	–	–
O=C1O/C(=C\Cn2cc(-c3cc(C(F)(F)F)cc(C(F)(F)F)c3)nn2)C(OCc2ccccc2)=C1OCc1ccccc1	> 100 µM	> 100 µM	> 100 µM	> 100 µM	> 100 µM	> 100 µM	> 100 µM	> 100 µM	–	–	–	–	–	–
O=C1O/C(=C\Cn2cc(C3CC3)nn2)C(OCc2ccccc2)=C1OCc1ccccc1	17 µM	9.27 µM	53.1 µM	76.8 µM	> 100 µM	32.4 µM	29.5 µM	97.1 µM	–	–	–	–	–	–
Nc1ccn([C@H]2CC[C@@H](CO)O2)c(=O)n1 [ZALCITABINE]	–	–	–	–	–	–	–	–	10 µM	> 250 µM	–	–	–	–
O=C1O[C@H]([C@@H](O)Cn2cc(-c3ccc(Br)cc3)nn2)C(OCc2ccccc2)=C1OCc1ccccc1	5.1 µM	5.62 µM	–	3.91 µM	0.75 µM	9.42 µM	3.76 µM	5.83 µM	–	–	–	–	–	–
CCCCCc1ccc(-c2cn(C[C@H](O)[C@H]3OC(=O)C(OCc4ccccc4)=C3OCc3ccccc3)nn2)cc1	> 100 µM	9.01 µM	7.46 µM	8.39 µM	6.22 µM	13.8 µM	12.2 µM	9.89 µM	–	–	–	–	–	–
O=C1O[C@H]([C@@H](O)CO)C(O)=C1O [ASCORBIC ACID]	> 100 µM	> 100 µM	> 100 µM	> 100 µM	> 100 µM	> 100 µM	> 100 µM	> 100 µM	–	–	–	–	–	–
CCCCCCCCCCc1cn(C/C=C2\OC(=O)C(OCc3ccccc3)=C2OCc2ccccc2)nn1	> 100 µM	72 µM	> 100 µM	> 100 µM	> 100 µM	98.8 µM	91.7 µM	> 100 µM	–	–	–	–	–	–
O=C1O[C@H]([C@@H](O)Cn2cc(CNS(=O)(=O)c3ccc(F)cc3)nn2)C(OCc2ccccc2)=C1OCc1ccccc1	0.03 µM	26.8 µM	18.3 µM	25 µM	22.5 µM	22.9 µM	41.1 µM	34.7 µM	–	–	–	–	–	–
CCCCc1cn(C/C=C2\OC(=O)C(OCc3ccccc3)=C2OCc2ccccc2)nn1	49.5 µM	57.2 µM	77.1 µM	67.7 µM	> 100 µM	61.2 µM	–	72.5 µM	20 µM	100 µM	> 100 µM	8.45 µM	> 100 µM	9.45 µM
O=C1O/C(=C\Cn2cc(CCCCl)nn2)C(OCc2ccccc2)=C1OCc1ccccc1	94.1 µM	23.6 µM	81.1 µM	66.8 µM	–	66.8 µM	21.6 µM	> 100 µM	–	–	–	–	–	–
O=C1O[C@H]([C@@H](O)Cn2cc(CNS(=O)(=O)c3ccc(Cl)cc3)nn2)C(OCc2ccccc2)=C1OCc1ccccc1	0.02 µM	4.17 µM	7.51 µM	13.6 µM	2.87 µM	8.38 µM	18 µM	38.9 µM	–	–	–	–	–	–
COc1ccc(-c2cn(C[C@H](O)[C@H]3OC(=O)C(OCc4ccccc4)=C3OCc3ccccc3)nn2)cc1	< 0.01 µM	99.7 µM	46.4 µM	16.4 µM	28.3 µM	> 100 µM	58.2 µM	26 µM	–	–	–	–	–	–
Cc1cn([C@H]2C[C@H](F)[C@@H](CO)O2)c(=O)[nH]c1=O [ALOVUDINE]	–	–	–	–	–	–	–	–	22 µM	> 250 µM	–	–	–	–
O=C1O[C@H]([C@@H](O)Cn2cc(CCO)nn2)C(OCc2ccccc2)=C1OCc1ccccc1	58.5 µM	63.4 µM	68.1 µM	68.8 µM	> 100 µM	72.7 µM	> 100 µM	> 100 µM	–	–	–	–	–	–
Cc1ccc(-c2cn(C[C@H](O)[C@H]3OC(=O)C(OCc4ccccc4)=C3OCc3ccccc3)nn2)cc1	> 100 µM	> 100 µM	8.77 µM	25.5 µM	8.69 µM	> 100 µM	> 100 µM	> 100 µM	–	–	–	–	–	–
O=C1O[C@H]([C@@H](O)Cn2cc(CCCCl)nn2)C(OCc2ccccc2)=C1OCc1ccccc1	27.1 µM	24.5 µM	35 µM	36.7 µM	29 µM	36.1 µM	68.5 µM	58.8 µM	–	–	–	–	–	–
O=C1O[C@H]([C@@H](O)Cn2cc(-c3cccc(O)c3)nn2)C(OCc2ccccc2)=C1OCc1ccccc1	39 µM	51.8 µM	62.7 µM	–	59.9 µM	42.9 µM	> 100 µM	54.1 µM	–	–	–	–	–	–
CC(C)(C)OC(=O)N1CCN(C(=S)SCc2cn(C[C@H](O)[C@H]3OC(=O)C(OCc4ccccc4)=C3OCc3ccccc3)nn2)CC1	0.06 µM	> 100 µM	> 100 µM	> 100 µM	> 100 µM	> 100 µM	> 100 µM	> 100 µM	–	–	–	–	–	–
CCCCCc1ccc(-c2cn(C/C=C3\OC(=O)C(OCc4ccccc4)=C3OCc3ccccc3)nn2)cc1	> 100 µM	> 100 µM	> 100 µM	> 100 µM	> 100 µM	> 100 µM	> 100 µM	> 100 µM	–	–	–	–	–	–
O=C1O[C@H]([C@@H](O)Cn2cc(-c3cc(F)cc(F)c3)nn2)C(OCc2ccccc2)=C1OCc1ccccc1	> 100 µM	27.7 µM	11.6 µM	40.8 µM	41.2 µM	48.2 µM	> 100 µM	62.4 µM	–	–	–	–	–	–
Cc1ccc(S(=O)(=O)NCc2cn(C[C@H](O)[C@H]3OC(=O)C(OCc4ccccc4)=C3OCc3ccccc3)nn2)cc1	0.05 µM	6.4 µM	24.9 µM	14.4 µM	16.8 µM	13.1 µM	45.8 µM	68 µM	–	–	–	–	–	–
COc1ccccc1-c1cn(C[C@H](O)[C@H]2OC(=O)C(OCc3ccccc3)=C2OCc2ccccc2)nn1	0.05 µM	> 100 µM	> 100 µM	> 100 µM	> 100 µM	> 100 µM	> 100 µM	> 100 µM	–	–	–	–	–	–
